The source of these data is ChEMBL document CHEMBL3608218, “Optimization of a Dibenzodiazepine Hit to a Potent and Selective Allosteric PAK1 Inhibitor” (ACS Med Chem Lett, 2015).

One may read the pKd as −log10 of the Kd, conventionally taken in molar units. The low end stands for a large Kd, the high end for a small Kd. Usually pIC50 stands for the negative decadic logarithm of the IC50, by convention in mol/L. Usually solubility stands for the dissolved amount per volume that the medium holds. One may read the half-life as the time needed for the level to fall by half in the phase considered. What is called Papp A→B is how fast a substance crosses the layer from the apical side.

In series [1] the target is Serine/threonine-protein kinase PAK 3 (Homo sapiens, UniProt O75914). The experiment in a line: Binding affinity to PAK3 (unknown origin) expressed in HEK293 cells after 1 hr by qPCR analysis. It is filed as cell-based. Background: In qPCR the cycle at which signal appears reflects the starting amount.
Sequence of Serine/threonine-protein kinase PAK 3 (O75914 whole entry): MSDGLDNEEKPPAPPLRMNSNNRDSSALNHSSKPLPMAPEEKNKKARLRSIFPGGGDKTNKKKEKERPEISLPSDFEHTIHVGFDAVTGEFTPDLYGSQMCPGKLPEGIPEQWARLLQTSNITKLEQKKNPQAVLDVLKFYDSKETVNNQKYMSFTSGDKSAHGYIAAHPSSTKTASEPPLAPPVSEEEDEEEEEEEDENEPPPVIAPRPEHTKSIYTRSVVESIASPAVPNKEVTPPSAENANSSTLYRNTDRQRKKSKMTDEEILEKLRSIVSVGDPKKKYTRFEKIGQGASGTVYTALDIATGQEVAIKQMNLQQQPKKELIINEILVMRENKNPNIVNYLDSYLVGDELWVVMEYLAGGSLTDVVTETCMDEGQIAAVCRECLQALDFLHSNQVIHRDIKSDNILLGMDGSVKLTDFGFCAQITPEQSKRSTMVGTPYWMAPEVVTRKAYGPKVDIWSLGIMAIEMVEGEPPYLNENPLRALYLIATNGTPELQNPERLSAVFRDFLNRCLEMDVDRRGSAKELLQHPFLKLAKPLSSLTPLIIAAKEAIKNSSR
The target of series [2] is T1, Serine/threonine-protein kinase PAK 6 (Homo sapiens, UniProt Q9NQU5). The series can be described thus: Binding affinity to PAK6 (unknown origin) expressed in HEK293 cells after 1 hr by qPCR analysis. The format is cell-based.
T1 sequence (Q9NQU5 whole entry): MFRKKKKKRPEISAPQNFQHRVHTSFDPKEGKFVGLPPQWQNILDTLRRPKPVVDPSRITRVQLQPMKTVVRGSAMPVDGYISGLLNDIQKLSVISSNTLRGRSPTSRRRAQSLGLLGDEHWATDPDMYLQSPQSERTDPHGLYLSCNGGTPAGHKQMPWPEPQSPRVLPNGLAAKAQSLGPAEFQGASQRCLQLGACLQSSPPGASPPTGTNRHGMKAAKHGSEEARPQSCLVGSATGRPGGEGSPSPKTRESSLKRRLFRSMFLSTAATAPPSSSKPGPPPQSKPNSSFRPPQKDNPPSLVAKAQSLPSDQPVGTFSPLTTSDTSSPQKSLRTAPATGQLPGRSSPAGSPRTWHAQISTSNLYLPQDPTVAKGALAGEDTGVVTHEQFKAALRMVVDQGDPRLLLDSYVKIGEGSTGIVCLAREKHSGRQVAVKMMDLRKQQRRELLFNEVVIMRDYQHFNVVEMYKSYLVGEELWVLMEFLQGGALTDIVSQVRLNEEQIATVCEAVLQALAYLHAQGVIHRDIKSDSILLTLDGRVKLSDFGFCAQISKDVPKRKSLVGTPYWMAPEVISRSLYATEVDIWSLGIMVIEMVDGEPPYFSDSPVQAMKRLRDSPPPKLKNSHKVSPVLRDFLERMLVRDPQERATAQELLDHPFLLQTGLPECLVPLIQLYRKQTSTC
The target of series [3] is T2, Serine/threonine-protein kinase PAK 1 (Homo sapiens, UniProt Q13153). The series can be described thus: Binding affinity to PAK1 (unknown origin) expressed in HEK293 cells after 1 hr by qPCR analysis. The format is cell-based.
T2 sequence (Q13153 whole entry): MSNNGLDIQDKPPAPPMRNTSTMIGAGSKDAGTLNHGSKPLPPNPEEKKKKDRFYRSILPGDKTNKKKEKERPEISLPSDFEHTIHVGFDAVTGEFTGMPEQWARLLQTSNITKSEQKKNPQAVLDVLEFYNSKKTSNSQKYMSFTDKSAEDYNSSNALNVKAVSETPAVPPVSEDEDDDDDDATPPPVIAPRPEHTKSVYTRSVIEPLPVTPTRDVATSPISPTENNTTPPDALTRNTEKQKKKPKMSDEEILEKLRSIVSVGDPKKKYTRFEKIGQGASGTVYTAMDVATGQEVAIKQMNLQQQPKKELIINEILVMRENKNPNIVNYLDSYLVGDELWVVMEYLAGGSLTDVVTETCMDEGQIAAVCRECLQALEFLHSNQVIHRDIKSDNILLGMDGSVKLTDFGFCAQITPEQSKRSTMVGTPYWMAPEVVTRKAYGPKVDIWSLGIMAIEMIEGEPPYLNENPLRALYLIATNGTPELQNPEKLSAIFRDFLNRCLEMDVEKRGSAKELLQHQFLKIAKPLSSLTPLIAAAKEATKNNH
Series [4] addresses T3, Serine/threonine-protein kinase PAK 2 (Homo sapiens, UniProt Q13177). The experiment in a line: Binding affinity to PAK2 (unknown origin) expressed in HEK293 cells after 1 hr by qPCR analysis. The format is cell-based.
The target of series [5] is T4, Serine/threonine-protein kinase PAK 4 (Homo sapiens, UniProt O96013). The experiment in a line: Binding affinity to PAK4 (unknown origin) expressed in HEK293 cells after 1 hr by qPCR analysis. It is filed as cell-based.
T4 sequence (O96013 whole entry): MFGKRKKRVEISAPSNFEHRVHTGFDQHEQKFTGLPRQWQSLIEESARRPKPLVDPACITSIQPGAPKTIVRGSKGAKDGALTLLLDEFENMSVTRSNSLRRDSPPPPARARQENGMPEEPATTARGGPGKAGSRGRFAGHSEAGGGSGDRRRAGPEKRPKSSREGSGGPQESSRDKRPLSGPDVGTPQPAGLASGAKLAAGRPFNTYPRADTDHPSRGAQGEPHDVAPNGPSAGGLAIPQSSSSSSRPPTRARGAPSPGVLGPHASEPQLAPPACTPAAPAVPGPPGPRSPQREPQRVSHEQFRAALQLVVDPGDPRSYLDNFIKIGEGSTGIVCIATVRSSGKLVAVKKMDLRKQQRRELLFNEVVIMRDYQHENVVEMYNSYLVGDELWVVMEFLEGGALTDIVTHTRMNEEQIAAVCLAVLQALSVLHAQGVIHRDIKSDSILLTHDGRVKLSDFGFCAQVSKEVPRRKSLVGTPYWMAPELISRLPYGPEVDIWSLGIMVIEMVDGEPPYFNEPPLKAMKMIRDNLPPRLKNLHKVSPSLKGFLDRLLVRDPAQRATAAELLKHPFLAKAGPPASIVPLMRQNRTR
In series [6] the target is T2, Serine/threonine-protein kinase PAK 1. The experiment in a line: Inhibition of wild type dephosphorylated form of PAK1 (249 to 545) (unknown origin) expressed in Escherichia coli using 5-Fluo-Ahx-AKRRRLSSLRA-COOH as substrate preincubated for 60 mins followed by substrate addition measured after 60 mins by Caliper assay.
The target in series [7] is T5, Muscarinic acetylcholine receptor M1 (Homo sapiens, UniProt P11229).
T5 sequence (P11229 whole entry): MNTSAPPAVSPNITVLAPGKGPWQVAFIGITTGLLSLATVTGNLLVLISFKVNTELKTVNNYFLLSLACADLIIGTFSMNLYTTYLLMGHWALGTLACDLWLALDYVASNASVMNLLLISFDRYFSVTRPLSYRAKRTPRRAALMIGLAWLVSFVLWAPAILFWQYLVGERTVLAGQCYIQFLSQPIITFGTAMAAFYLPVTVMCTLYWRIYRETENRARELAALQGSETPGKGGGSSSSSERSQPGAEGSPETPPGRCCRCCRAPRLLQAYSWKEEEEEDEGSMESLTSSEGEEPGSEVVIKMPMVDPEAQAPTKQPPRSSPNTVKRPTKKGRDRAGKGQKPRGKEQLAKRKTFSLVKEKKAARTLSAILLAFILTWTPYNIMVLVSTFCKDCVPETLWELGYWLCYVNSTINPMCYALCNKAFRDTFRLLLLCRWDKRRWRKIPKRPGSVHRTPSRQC
The experiment in a line: Inhibition of recombinant human muscarinic M1 receptor.

Series [8] in a line: Aqueous solubility of the compound at pH 6.8. It is filed as physicochemical. Particulars: buffer.
Series [9] deals with Cytochrome P450 2C9 (Homo sapiens, UniProt P11712). The experiment in a line: Inhibition of CYP2C9 (unknown origin). It is filed as ADME.
Sequence of Cytochrome P450 2C9 (P11712 whole entry): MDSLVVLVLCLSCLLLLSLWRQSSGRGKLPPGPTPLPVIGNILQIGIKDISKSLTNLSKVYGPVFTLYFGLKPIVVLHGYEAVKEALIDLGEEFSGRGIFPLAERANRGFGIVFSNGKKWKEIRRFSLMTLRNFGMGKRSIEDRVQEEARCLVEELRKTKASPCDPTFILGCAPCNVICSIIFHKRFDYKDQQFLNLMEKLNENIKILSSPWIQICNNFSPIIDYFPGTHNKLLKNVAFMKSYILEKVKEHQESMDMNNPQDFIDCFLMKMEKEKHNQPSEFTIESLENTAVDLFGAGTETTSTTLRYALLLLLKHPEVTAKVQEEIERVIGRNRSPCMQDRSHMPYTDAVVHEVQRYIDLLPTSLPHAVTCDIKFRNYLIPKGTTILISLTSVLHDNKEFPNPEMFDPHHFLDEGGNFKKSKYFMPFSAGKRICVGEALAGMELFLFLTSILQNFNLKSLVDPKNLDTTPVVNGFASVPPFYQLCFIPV
The target of series [10] is Histamine H1 receptor (Homo sapiens, UniProt P35367). The series can be described thus: Inhibition of recombinant human histamine H1 receptor.
Sequence of Histamine H1 receptor (P35367 whole entry): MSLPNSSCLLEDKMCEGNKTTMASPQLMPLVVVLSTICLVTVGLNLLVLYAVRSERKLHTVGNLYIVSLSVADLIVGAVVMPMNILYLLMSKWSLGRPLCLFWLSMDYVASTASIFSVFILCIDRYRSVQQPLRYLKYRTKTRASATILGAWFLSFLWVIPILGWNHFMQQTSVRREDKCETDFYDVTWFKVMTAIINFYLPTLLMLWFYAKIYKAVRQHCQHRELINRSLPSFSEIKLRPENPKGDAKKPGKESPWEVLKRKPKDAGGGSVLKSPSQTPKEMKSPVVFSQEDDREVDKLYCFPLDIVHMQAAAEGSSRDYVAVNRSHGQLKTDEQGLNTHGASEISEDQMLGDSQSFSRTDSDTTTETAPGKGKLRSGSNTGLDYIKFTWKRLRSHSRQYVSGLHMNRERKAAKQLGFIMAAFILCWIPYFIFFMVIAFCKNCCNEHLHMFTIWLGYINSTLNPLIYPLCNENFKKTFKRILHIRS
Series [11] deals with T3, Serine/threonine-protein kinase PAK 2. Particulars: SU8686, 0.009 to 20 uM.
Series [12] is described as follows: Half life in rat liver microsomes. The format is ADME. In general terms: Liver microsomes are vesicles of endoplasmic reticulum, rich in cytochrome P450 enzymes.
Series [13] concerns SU.86.86. The experiment in a line: Cytotoxicity against human SU8686 cells assessed as growth inhibition at 0.21 uM after 5 days by CTG assay in presence of PAK2 shRNA. The format is functional, cell-based.
Series [14] concerns SU.86.86. The series can be described thus: Cytotoxicity against human SU8686 cells assessed as growth inhibition at >2 uM after 5 days by CTG assay. The format is functional, cell-based.
Series [15] can be described thus: Aqueous solubility of the compound at pH 4. It is filed as physicochemical. Particulars: buffer.
Series [16] deals with T3, Serine/threonine-protein kinase PAK 2. The conditions noted are these: SU8686, 0.21 uM.
The target of series [17] is Cytochrome P450 2D6 (Homo sapiens, UniProt P10635). The series can be described thus: Inhibition of CYP2D6 (unknown origin). The format is ADME.
Series [18] in a line: Apparent permeability across apical to basolateral side in human Caco2 cells. The conditions noted are these: Caco-2. It is filed as ADME, cell-based.
In series [19] the target is T3, Serine/threonine-protein kinase PAK 2. Particulars: SU8686, 6 to 20 uM.
Series [20] has as its target Cytochrome P450 3A4 (Homo sapiens, UniProt P08684). The experiment in a line: Inhibition of CYP3A4 midazolam site (unknown origin). It is filed as ADME.
Series [21] can be described thus: Permeability of the compound by PAMPA. The format is physicochemical. An outline of the steps:
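PAMPA permeability was expressed as a calculated fraction absorbed (cFA).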
Background: PAMPA measures passive passage across an artificial lipid membrane.

The target of series [22] is T2, Serine/threonine-protein kinase PAK 1. The experiment in a line: Inhibition of wild type phosphorylated form of PAK1 (249 to 545) (unknown origin) expressed in Escherichia coli using 5-Fluo-Ahx-AKRRRLSSLRA-COOH as substrate preincubated for 60 mins followed by substrate addition measured after 60 mins by Caliper assay.
For series [23], the target named is T4, Serine/threonine-protein kinase PAK 4. The series can be described thus: Inhibition of PAK4 kinase domain (300 to 591) (unknown origin) assessed as phosphate incorporation onto MBP preincubated for 5 mins followed by Cdc42, MBP, and mixture of ATP and [32P]-gamma-ATP addition measured after 20 mins by scintillation counting analysis.
Series [24] deals with T1, Serine/threonine-protein kinase PAK 6. The experiment in a line: Inhibition of full length human PAK6 assessed as phosphate incorporation onto MBP preincubated for 5 mins followed by Cdc42, MBP, and mixture of ATP and [32P]-gamma-ATP addition measured after 20 mins by scintillation counting analysis.
Series [25] concerns the target T2, Serine/threonine-protein kinase PAK 1. The experiment in a line: Non-ATP competitive inhibition of full-length human PAK1 assessed as phosphate incorporation onto MBP preincubated for 5 mins followed by Cdc42, MBP, and mixture of ATP and [32P]-gamma-ATP addition measured after 20 mins by scintillation counting analysis.
Series [26] concerns the target Serine/threonine-protein kinase PAK 5 (Homo sapiens, UniProt Q9P286). The series can be described thus: Inhibition of full length PAK5 (unknown origin) expressed in HEK293 cells assessed as phosphate incorporation onto MBP preincubated for 5 mins followed by Cdc42, MBP, and mixture of ATP and [32P]-gamma-ATP addition measured after 20 mins by scintillation counting analysis. The format is cell-based.

Each structure is given as a SMILES string. pIC50, pKd: −log10 of the molar value. Converted amounts (≈) assume the structure as drawn. The source made the active and inactive calls. Bounds are passed on as bounds.

T3 sequence (Q13177 whole entry): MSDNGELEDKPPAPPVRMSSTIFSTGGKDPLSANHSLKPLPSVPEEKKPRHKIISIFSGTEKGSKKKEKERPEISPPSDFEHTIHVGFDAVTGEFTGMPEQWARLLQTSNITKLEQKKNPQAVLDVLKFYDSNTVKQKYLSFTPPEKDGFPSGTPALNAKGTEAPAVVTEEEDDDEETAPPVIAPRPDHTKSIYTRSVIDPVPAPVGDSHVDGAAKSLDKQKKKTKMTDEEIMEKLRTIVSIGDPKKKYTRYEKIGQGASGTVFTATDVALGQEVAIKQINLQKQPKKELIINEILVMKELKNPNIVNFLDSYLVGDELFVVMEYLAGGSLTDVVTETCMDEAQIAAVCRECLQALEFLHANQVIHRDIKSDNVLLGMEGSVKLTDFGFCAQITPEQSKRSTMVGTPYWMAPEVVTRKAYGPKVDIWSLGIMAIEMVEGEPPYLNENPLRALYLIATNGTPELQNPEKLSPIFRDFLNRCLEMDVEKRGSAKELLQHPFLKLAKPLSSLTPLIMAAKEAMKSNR
Sequence of Serine/threonine-protein kinase PAK 5 (Q9P286 whole entry): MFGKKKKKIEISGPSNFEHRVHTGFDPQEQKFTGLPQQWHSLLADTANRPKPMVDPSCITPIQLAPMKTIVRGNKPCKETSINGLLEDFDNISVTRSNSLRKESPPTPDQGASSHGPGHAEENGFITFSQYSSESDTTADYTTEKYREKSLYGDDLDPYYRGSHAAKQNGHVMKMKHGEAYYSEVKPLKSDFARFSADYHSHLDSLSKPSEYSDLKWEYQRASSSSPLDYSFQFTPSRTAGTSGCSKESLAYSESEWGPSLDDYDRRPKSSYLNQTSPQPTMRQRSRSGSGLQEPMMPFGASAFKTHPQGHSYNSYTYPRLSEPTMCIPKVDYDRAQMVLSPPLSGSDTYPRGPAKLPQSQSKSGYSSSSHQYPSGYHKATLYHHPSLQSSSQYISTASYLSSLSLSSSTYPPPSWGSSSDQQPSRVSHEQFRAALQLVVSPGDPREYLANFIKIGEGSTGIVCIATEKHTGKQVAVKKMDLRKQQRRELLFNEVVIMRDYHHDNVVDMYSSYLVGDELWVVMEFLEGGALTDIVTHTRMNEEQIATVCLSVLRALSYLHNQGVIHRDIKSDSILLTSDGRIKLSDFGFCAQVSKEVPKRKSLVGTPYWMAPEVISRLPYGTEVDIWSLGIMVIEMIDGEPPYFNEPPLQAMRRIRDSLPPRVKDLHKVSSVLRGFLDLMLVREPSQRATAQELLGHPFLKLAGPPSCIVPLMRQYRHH

Take `CCN1c2ccc(F)cc2N=C(N2CCN(C)CC2)c2cc(Cl)ccc21`: the pKd in [1] was less than 4.40; in [2] it was less than 4.40; in series [3], 6.47; in series [4], less than 4.40; in series [5], less than 4.40. Further, in series [6], the pIC50 was 6.49.
In the case of `CC(C)NC(=O)N1CC[C@H](NC2=Nc3cc(F)ccc3N(CC(F)F)c3ccc(Cl)cc32)C1`, the negative logarithm of the IC50 (pIC50) in series [7] and in series [10] was less than 4.52 in each case. For the same compound, the results for the solubility in [8] and in [15] were 55 µM (≈ 26.4 µg/mL) and greater than 1000 µM, respectively. Further, the INH was 16.7 µM in series [9], greater than 20 µM in series [17] and 13.2 µM in series [20]. Also, the inhibition entry in series [11], in series [16] and in series [19] was “Active” in each case. The same compound returned a half-life in series [12] of 3.5 min. Besides, the “growth inhibition (GI)” value in series [13] and in [14] was “Active” in each case. Besides, the Papp A→B in series [18] was determined as 0.428 ×10⁻⁶ cm/s. Also, in series [4], the negative logarithm of the Kd (pKd) was 6.40. Moreover, the permeability result in [21] is on record as “permeable”.
In [8], `CCN1c2ccc(F)cc2N=C(N[C@H]2CCN(C(=O)NC(C)(C)C)C2)c2cc(Cl)ccc21` showed a solubility of less than 4 µM. Also, the pKd in series [1] was less than 4.40; in series [4] it was 5.96; in series [5], less than 4.40.
In the case of `CCN1c2ccc(F)cc2N=C(N[C@H]2CCN(C(=O)OC(C)(C)C)C2)c2cc(Cl)ccc21`, the negative logarithm of the Kd (pKd) in series [1] is less than 4.40; in series [2] it was less than 4.40; in series [3], 6.89; in [4], less than 4.40; in series [5], less than 4.40. Moreover, the negative logarithm of the IC50 (pIC50) in series [6] was 6.72.
Turning to `CN1CCN(C2=Nc3cc(F)ccc3Nc3ccc(F)cc32)CC1`, the negative-log IC50 (pIC50) in series [7] was 8.22; in series [10] it was 9.00; in series [22], 4.27; in series [6], 4.92.
With `Oc1ccc2ccccc2c1SSc1c(O)ccc2ccccc12`, the negative logarithm of the IC50 (pIC50) is less than 5.00 in [23], less than 5.00 in [24], 5.60 in series [25] and less than 5.00 in series [26].
